From ChEMBL document CHEMBL2434858, “Synthesis and allosteric modulation of the dopamine receptor by peptide analogs of L-prolyl-L-leucyl-glycinamide (PLG) modified in the L-proline or L-proline and L-leucine scaffolds” (Eur J Med Chem, 2013)
The source made the active and inactive calls. The calls are words filed in the database; no cut-off is given here. Residues, ends and D or L forms follow the SMILES beside them.

Key:
[1] = target: D(2) dopamine receptor (Homo sapiens) (UniProt P14416); assay: Positive allosteric modulation of human dopamine D2S receptor expressed in CHO cell membranes assessed as stimulation of [3H]-NPA binding at 1 to 10 uM after 60 mins by beta scintillation counting analysis
Procedure, shortened: (§1)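 Membranes from confluent CHO cells stably expressing human D2S, homogenized and spun at 48,400 g. Membranes were incubated with 0.25 nM [3H]NPA plus compound (eight concentrations) for 60 min at 25 °C in 50 mM Tris-HCl pH 7.4, 120 mM NaCl, 5 mM KCl, 4 mM MgCl2, 1 mM EDTA. Nonspecific binding was defined with (+)-butaclamol. Samples were filtered through PEI-treated filters. Result is % increase of specific binding over compound-free control; duplicates, three experiments, ANOVA.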

[2] = target: D(2) dopamine receptor (Homo sapiens) (UniProt P14416); assay: Positive allosteric modulation of human dopamine D2S receptor expressed in CHO cell membranes assessed as stimulation of [3H]-NPA binding at 10^-12 to 10^-9 M after 60 mins by beta scintillation counting analysis; procedure, shortened: as §1
[3] = target: D(2) dopamine receptor (Homo sapiens) (UniProt P14416); assay: Positive allosteric modulation of human dopamine D2S receptor expressed in CHO cell membranes assessed as stimulation of [3H]-NPA binding at 10^-8 to 10^-4 M after 60 mins by beta scintillation counting analysis; procedure, shortened: as §1

D(2) dopamine receptor (Homo sapiens), sequence (P14416 whole entry): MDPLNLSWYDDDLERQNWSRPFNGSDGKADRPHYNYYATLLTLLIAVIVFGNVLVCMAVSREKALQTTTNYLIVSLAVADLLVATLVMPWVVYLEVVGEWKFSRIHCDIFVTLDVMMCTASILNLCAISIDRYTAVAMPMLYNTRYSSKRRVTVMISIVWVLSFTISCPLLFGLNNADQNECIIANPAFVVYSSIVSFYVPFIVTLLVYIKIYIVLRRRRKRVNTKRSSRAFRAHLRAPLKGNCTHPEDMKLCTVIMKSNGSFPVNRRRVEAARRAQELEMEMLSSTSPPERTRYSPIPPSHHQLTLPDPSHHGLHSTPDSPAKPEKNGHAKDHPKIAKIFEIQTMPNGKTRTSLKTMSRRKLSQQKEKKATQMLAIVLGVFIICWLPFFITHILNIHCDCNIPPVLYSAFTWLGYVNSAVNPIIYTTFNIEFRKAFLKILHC

In the case of `CC(C)C[C@H](NC(=O)[C@@H]1N[C@@H](CN=[N+]=[N-])C[C@H]1CN=[N+]=[N-])C(=O)NCC(N)=O`, the Activity [1] is reported as “Active”.

`CC(C)C[C@H](NC(=O)[C@@H]1N[C@@H](CN=[N+]=[N-])C[C@H]1CN=[N+]=[N-])C(=O)NCC(=O)O` was tested, and the Activity [1] was “Active”.

With `COC(=O)CNC(=O)[C@H](CC(C)C)NC(=O)[C@@H]1N[C@@H](CN=[N+]=[N-])C[C@H]1CN=[N+]=[N-]` the Activity [1] was “Active”.

With `CC(C)C[C@H](NC(=O)[C@@H]1CCCN1)C(=O)NCC(N)=O` (H-Pro-Leu-Gly-NH2) the Activity [2] was “Active” and the Activity [3] was “inactive”.

`CC(C)[C@H](NC(=O)[C@@H]1N[C@@H](CN=[N+]=[N-])C[C@H]1CN=[N+]=[N-])C(=O)NCC(N)=O` was tested, and the Activity [1] was “Active”.

For `COC(=O)CNC(=O)[C@H](CC(C)C)NC(=O)[C@H]1N[C@H](CN=[N+]=[N-])C[C@@H]1CN=[N+]=[N-]`, the Activity [1] was “Active”.

For `CC(C)[C@H](NC(=O)[C@@H]1N[C@@H](CN=[N+]=[N-])C[C@H]1CN=[N+]=[N-])C(=O)NCC(=O)O`, the Activity [1] was “Active”.

`CC(C)[C@H](NC(=O)[C@H]1N[C@H](CN=[N+]=[N-])C[C@@H]1CN=[N+]=[N-])C(=O)NCC(=O)O` was tested, and the Activity [2] was “Active” and the Activity [3] was “inactive”.

`CC(C)C[C@H](NC(=O)[C@H]1N[C@H](CN=[N+]=[N-])C[C@@H]1CN=[N+]=[N-])C(=O)NCC(N)=O` was tested, and the Activity [1] was “Active”.

For `CC(C)[C@H](NC(=O)[C@H]1N[C@H](CN=[N+]=[N-])C[C@@H]1CN=[N+]=[N-])C(=O)NCC(N)=O`, the Activity [2] was “Active” and the Activity [3] was “inactive”.

With `COC(=O)CNC(=O)[C@@H](NC(=O)[C@@H]1N[C@@H](CN=[N+]=[N-])C[C@H]1CN=[N+]=[N-])C(C)C` the Activity [1] was “Active”.

`COC(=O)CNC(=O)[C@@H](NC(=O)[C@H]1N[C@H](CN=[N+]=[N-])C[C@@H]1CN=[N+]=[N-])C(C)C` was tested, and the Activity [1] was “Active”.
